Reference: ChEMBL document CHEMBL1148922, “Triterpenoids from Brazilian Ilex species and their in vitro antitrypanosomal activity” (J Nat Prod, 2004)
pIC50: −log10 of the molar value.

What was measured:
Trypanosoma brucei = experiment: Antitrypanosomal activity against Trypanosoma brucei S427 by microdilution method; type: functional, organism-based
Procedure, shortened: (§1)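 In vitro test run by the WHO procedure, using serial microdilution in a 96-well microtiter integrated system.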

Trypanosoma cruzi = experiment: Antitrypanosomal activity against Trypanosoma cruzi Tulahuen CL2 by microdilution method; type: functional, organism-based; procedure, shortened: as §1

| SMILES | pIC50 (Trypanosoma brucei) | pIC50 (Trypanosoma cruzi) |
| --- | --- | --- |
| CC1(C)CC[C@]2(C(=O)O[C@@H]3O[C@H](CO)[C@@H](O)[C@H](O)[C@H]3O)CC[C@]3(C)C(=CC[C@@H]4[C@@]5(C)CC[C@H](O[C@@H]6O[C@H](CO)[C@H](O)[C@H](O)[C@H]6O[C@@H]6O[C@H](CO)[C@@H](O)[C@H](O)[C@H]6O)C(C)(C)[C@@H]5CC[C@]43C)[C@@H]2C1 | < 4.49 | < 4.49 |
| CC1(C)CC[C@]2(C(=O)O)CC[C@]3(C)C(=CC[C@@H]4[C@@]5(C)CC[C@H](O[C@@H]6O[C@H](CO)[C@H](O)[C@H](O)[C@H]6O[C@@H]6O[C@H](CO)[C@@H](O)[C@H](O)[C@H]6O)C(C)(C)[C@@H]5CC[C@]43C)[C@@H]2C1 | 5.40 | 5.00 |
| C[C@H]1CC[C@]2(C(=O)O)CC[C@]3(C)C(=CC[C@@H]4[C@@]5(C)CC[C@H](O[C@@H]6OC[C@H](O)[C@H](O)[C@H]6O)[C@](C)(CO)[C@@H]5CC[C@]43C)[C@@H]2[C@]1(C)O [BREVICUSPISAPONIN 1] | < 4.49 | < 4.49 |
| C[C@H]1CC[C@]2(C(=O)O)CC[C@]3(C)C(=CC[C@@H]4[C@@]5(C)CC[C@H](O[C@@H]6OC[C@H](O)[C@H](O)[C@H]6O)C(CO)(CO)[C@@H]5CC[C@]43C)[C@@H]2[C@]1(C)O [BREVICUSPISAPONIN 2] | 4.80 | < 4.49 |
| C[C@@H]1CC[C@]2(C(=O)O[C@@H]3O[C@H](CO)[C@@H](O)[C@H](O)[C@H]3O)CC[C@]3(C)C(=CC[C@@H]4[C@@]5(C)CC[C@H](O[C@@H]6OC[C@H](O)[C@H](O[C@@H]7O[C@H](CO)[C@@H](O)[C@H](O)[C@H]7O)[C@H]6O)C(C)(C)[C@@H]5CC[C@]43C)[C@@H]2[C@]1(C)O [ILEKUDINOSIDE E] | < 4.49 | < 4.49 |
| C[C@H]1[C@H](C)CC[C@]2(C(=O)O[C@@H]3O[C@H](CO)[C@@H](O)[C@H](O)[C@H]3O)CC[C@]3(C)C(=CC[C@@H]4[C@@]5(C)CC[C@H](O[C@@H]6OC[C@H](O)[C@H](O[C@@H]7O[C@H](CO)[C@@H](O)[C@H](O)[C@H]7O)[C@H]6O)C(C)(C)[C@@H]5CC[C@]43C)[C@H]12 [MATESAPONIN 1] | < 4.49 | < 4.49 |
| C[C@H]1[C@H](C)CC[C@]2(C(=O)O[C@@H]3O[C@H](CO[C@@H]4O[C@H](CO)[C@@H](O)[C@H](O)[C@H]4O)[C@@H](O)[C@H](O)[C@H]3O)CC[C@]3(C)C(=CC[C@@H]4[C@@]5(C)CC[C@H](O[C@@H]6OC[C@H](O)[C@H](O[C@@H]7O[C@H](CO)[C@@H](O)[C@H](O)[C@H]7O)[C@H]6O)C(C)(C)[C@@H]5CC[C@]43C)[C@H]12 [MATESAPONIN 3] | < 4.49 | < 4.49 |
| C[C@H]1[C@H](C)CC[C@]2(C(=O)O[C@@H]3O[C@H](CO[C@@H]4O[C@H](CO)[C@@H](O)[C@H](O)[C@H]4O)[C@@H](O)[C@H](O)[C@H]3O)CC[C@]3(C)C(=CC[C@@H]4[C@@]5(C)CC[C@H](O[C@@H]6OC[C@H](O)[C@H](O[C@@H]7O[C@H](CO)[C@@H](O)[C@H](O)[C@H]7O)[C@H]6O[C@@H]6O[C@@H](C)[C@H](O)[C@@H](O)[C@H]6O)C(C)(C)[C@@H]5CC[C@]43C)[C@H]12 [MATESAPONIN 4] | < 4.49 | < 4.49 |
| CC1CS(=O)(=O)CCN1/N=C/c1ccc([N+](=O)[O-])o1 (configuration not stated) [NIFURTIMOX] | – | 6.41 |
| CC(=O)O[C@H]1CC[C@]2(C)[C@H]3CC=C4[C@@H]5[C@@H](C)[C@H](C)CC[C@]5(C(=O)O)CC[C@@]4(C)[C@]3(C)CC[C@H]2C1(C)C [O-ACETYLURSOLIC ACID] | 4.77 | < 4.49 |
| C[C@@H]1CC[C@]2(C(=O)O[C@@H]3O[C@H](CO)[C@@H](O)[C@H](O)[C@H]3O)CC[C@]3(C)C(=CC[C@@H]4[C@@]5(C)CC[C@H](O)[C@@](C)(CO)[C@@H]5CC[C@]43C)[C@@H]2[C@]1(C)O [PEDUNCULOSIDE] | < 4.49 | < 4.49 |
| CC(=O)OC[C@H]1O[C@@H](OC(=O)[C@]23CC[C@@H](C)[C@@](C)(OC(C)=O)[C@H]2C2=CC[C@@H]4[C@@]5(C)CC[C@H](O[C@@H]6OC[C@H](OC(C)=O)[C@H](O[C@@H]7O[C@H](COC(C)=O)[C@@H](OC(C)=O)[C@H](OC(C)=O)[C@H]7OC(C)=O)[C@H]6OC(C)=O)C(C)(C)[C@@H]5CC[C@@]4(C)[C@]2(C)CC3)[C@H](OC(C)=O)[C@@H](OC(C)=O)[C@@H]1OC(C)=O [PERACETYL ILEXOSIDE II] | < 4.49 | < 4.49 |
| C[C@H]1[C@H](C)CC[C@]2(C(=O)O)CC[C@]3(C)C(=CC[C@@H]4[C@@]5(C)CC[C@H](O)C(C)(C)[C@@H]5CC[C@]43C)[C@H]12 [URSOLIC ACID] | 5.40 | 5.40 |
| C[C@H]1[C@H](C)CC[C@]2(CO)CC[C@]3(C)C(=CC[C@@H]4[C@@]5(C)CC[C@H](O)C(C)(C)[C@@H]5CC[C@]43C)[C@H]12 [UVAOL] | < 4.49 | < 4.49 |
